Test results as given in ChEMBL document CHEMBL3352362, “Discovery of a novel, first-in-class, orally bioavailable azaindole inhibitor (VX-787) of influenza PB2” (J Med Chem, 2014).

Assays:
[1] = AUC in rat at 3 mg/kg, po; format: ADME, organism-based; set-up: dose 3 mg/kg, route oral; conditions: plasma
[2] = molecular target: Polymerase basic protein 2 (Influenza A virus (strain A/Puerto Rico/8/1934 H1N1), UniProt P03428); experiment: Binding affinity to influenza A virus (A/Puerto Rico/8/1934(H1N1)) PB2 by competition binding fluorescence polarization (FP) assay
Method in brief: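 Fluorescence polarization competition binding assay measuring affinity for the cap-binding domain of the PB2 subunit.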

[3] = Oral bioavailability in rat at 3 mg/kg; format: ADME, organism-based; conditions: in vivo
[4] = Half life in rat at 3 mg/kg, iv; format: ADME, organism-based; set-up: dose 3 mg/kg, route intravenous; conditions: in vivo
Influenza A virus [5] = experiment: Antiviral activity against Influenza A virus (A/Puerto Rico/8/1934(H1N1)) infected in cells assessed as reduction in multiplication of virus-specific RNA molecules using branched-chain DNA; format: functional
Method in brief: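 Viral RNA replication in infected cells quantified by the bDNA QuantiGene method with strand-specific probes for positive- or negative-strand RNA. EC90 is the compound concentration giving viral RNA levels equal to 10% of control wells.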

Influenza A virus [6] = experiment: Antiviral activity against Influenza A virus (A/Puerto Rico/8/1934(H1N1)) infected in MDCK cells assessed as cell protection after 72 hrs by cytopathic effect assay; format: functional, organism-based
Method in brief: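 MDCK cells incubated with test compound and influenza A virus for 72 h (3-day CPE format). Cell viability read by an ATP end point. EC50 is the concentration giving 50% cell protection; mean of N = 3 or greater.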

[7] = Clearance in rat at 3 mg/kg, iv; format: ADME, organism-based; set-up: dose 3 mg/kg, route intravenous; conditions: in vivo
[8] = Cmax in mouse at 30 mg/kg; format: ADME, organism-based; set-up: dose 30 mg/kg; conditions: in vivo
[9] = Cmax in rat at 3 mg/kg, po; format: ADME, organism-based; set-up: dose 3 mg/kg, route oral; conditions: in vivo
[10] = AUC in mouse at 30 mg/kg; format: ADME, organism-based; set-up: dose 30 mg/kg; conditions: plasma

Polymerase basic protein 2, sequence (P03428 whole entry, the tested form may be a part): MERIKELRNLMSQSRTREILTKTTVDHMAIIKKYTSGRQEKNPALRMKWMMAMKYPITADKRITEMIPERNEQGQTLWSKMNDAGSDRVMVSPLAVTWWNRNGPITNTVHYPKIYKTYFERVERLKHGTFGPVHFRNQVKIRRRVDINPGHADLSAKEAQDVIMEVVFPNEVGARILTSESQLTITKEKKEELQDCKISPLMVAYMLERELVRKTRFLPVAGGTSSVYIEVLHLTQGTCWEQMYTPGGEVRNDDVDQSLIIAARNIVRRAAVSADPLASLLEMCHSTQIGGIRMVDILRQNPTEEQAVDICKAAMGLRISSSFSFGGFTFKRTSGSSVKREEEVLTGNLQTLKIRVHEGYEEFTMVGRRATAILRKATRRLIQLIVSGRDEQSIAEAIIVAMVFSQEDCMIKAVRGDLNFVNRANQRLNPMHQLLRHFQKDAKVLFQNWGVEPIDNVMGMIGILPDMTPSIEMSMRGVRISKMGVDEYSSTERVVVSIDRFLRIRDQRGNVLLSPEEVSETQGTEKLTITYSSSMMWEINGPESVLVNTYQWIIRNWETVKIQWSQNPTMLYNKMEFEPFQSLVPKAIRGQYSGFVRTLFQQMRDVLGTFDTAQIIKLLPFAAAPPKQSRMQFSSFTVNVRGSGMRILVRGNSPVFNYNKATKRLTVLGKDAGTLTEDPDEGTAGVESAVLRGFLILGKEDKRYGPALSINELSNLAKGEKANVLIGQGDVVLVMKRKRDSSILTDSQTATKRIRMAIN

Row | Compound | AUC [1] [ng·h/mL] | Kd [2] [nM] | bioavailability [3] [%] | half-life [4] [h] | EC90 (Influenza A virus [5]) [nM] | EC50 (Influenza A virus [6]) [nM] | clearance [7] [mL/min/kg] | Cmax [8] [ng/mL] | Cmax [9] [ng/mL] | AUC [10] [ng·h/mL]
1 | Cn1cncc1C(=O)N[C@@H]1CCC[C@H](Nc2nc(-c3c[nH]c4ncc(F)cc34)ncc2F)C1 | 3700 | 90 | 100 | 2 | 5 | 2 | 22 | 13000 | 600 | 19000
2 | CC(=O)N[C@H]1CCCC[C@@H]1Nc1nc(-c2c[nH]c3ncc(Cl)cc23)ncc1F | – | 100 | – | – | 1460 | 44 | – | – | – | –
3 | N[C@H]1CCCC[C@@H]1Nc1nc(-c2c[nH]c3ncc(Cl)cc23)ncc1F | – | 90 | – | – | 2480 | 620 | – | – | – | –
4 | CC(O)C(=O)N[C@@H]1CCC[C@H](Nc2nc(-c3c[nH]c4ncc(Cl)cc34)ncc2F)C1 (stereo partly drawn) | – | 400 | – | – | 240 | 86 | – | – | – | –
5 | CC(=O)N[C@@H]1CCC[C@H](Nc2nc(-c3c[nH]c4ncc(Cl)cc34)ncc2F)C1 | – | 70 | – | – | 25 | 36 | – | – | – | –
6 | Fc1cnc(-c2c[nH]c3ncc(Cl)cc23)nc1NC1CCCC1 | – | 700 | – | – | > 10000 | > 20000 | – | – | – | –
7 | C[C@H](Nc1nc(-c2c[nH]c3ncc(Cl)cc23)ncc1F)C(=O)N(C)C | – | 100 | – | – | 1130 | 510 | – | – | – | –
8 | NC(=O)[C@H]1CCCC[C@@H]1Nc1nc(-c2c[nH]c3ncc(Cl)cc23)ncc1F (racemic) | – | 30 | – | – | 3130 | – | – | – | – | –
9 | O=C(O)[C@H]1C2CCC(CC2)[C@@H]1Nc1nc(-c2c[nH]c3ncc(Cl)cc23)ncc1F | 300 | < 5 | 24 | 3.9 | 1 | 1 | 32 | 3700 | 30 | 10000
10 | CN(C)c1cnc2[nH]cc(-c3ncc(F)c(N[C@H]4CCC[C@@H](NC(=O)N5CCOCC5)C4)n3)c2c1 | – | – | – | – | > 3000 | 1260 | – | – | – | –
11 | COCC(=O)N[C@@H]1CCC[C@H](Nc2nc(-c3c[nH]c4ncc(F)cc34)ncc2F)C1 | – | 200 | – | – | 90 | 45 | – | – | – | –
12 | CC(=O)N1CCC[C@H](CNc2nc(-c3c[nH]c4ncc(Cl)cc34)ncc2F)C1 | – | 300 | – | – | 540 | 400 | – | – | – | –
13 | Cc1cnc2[nH]cc(-c3ncc(F)c(N[C@H]4CCC[C@@H](NC(=O)N5CCOCC5)C4)n3)c2c1 | – | – | – | – | 13 | 10 | 78 | – | – | –
14 | O=C(O)[C@H]1[C@@H]2CC[C@@H](C2)[C@@H]1Nc1nc(-c2c[nH]c3ncc(Cl)cc23)ncc1F (racemic) | – | < 2 | – | – | 21 | 8 | – | – | – | –
15 | CN(C)C(=O)N[C@@H]1CCC[C@H](Nc2nc(-c3c[nH]c4ncc(F)cc34)ncc2F)C1 | – | 400 | – | – | 6 | 2 | – | – | – | –
16 | O=C(O)[C@H]1CCCC[C@@H]1Nc1nc(-c2c[nH]c3ncc(Cl)cc23)ncc1F (racemic) | 200 | < 2 | 7 | 1 | 187 | 134 | 16 | – | 30 | –
17 | Cn1cncc1C(=O)N[C@@H]1CCC[C@H](Nc2nc(-c3c[nH]c4ncc(Cl)cc34)ncc2F)C1 | – | 20 | – | – | 3 | 2 | – | – | – | –
18 | O=C(CN1CCOCC1)N[C@@H]1CCC[C@H](Nc2nc(-c3c[nH]c4ncc(Cl)cc34)ncc2F)C1 | – | 200 | – | – | 380 | 100 | – | – | – | –
19 | N[C@@H]1CCCC[C@H]1Nc1nc(-c2c[nH]c3ncc(Cl)cc23)ncc1F | – | 4900 | – | – | – | > 20000 | – | – | – | –

Row | Compound | AUC [1] [ng·h/mL] | Kd [2] [nM] | bioavailability [3] [%] | half-life [4] [h] | EC90 (Influenza A virus [5]) [nM] | EC50 (Influenza A virus [6]) [nM] | clearance [7] [mL/min/kg] | Cmax [8] [ng/mL] | Cmax [9] [ng/mL] | AUC [10] [ng·h/mL]
20 | O=C(N[C@@H]1CCC[C@H](Nc2nc(-c3c[nH]c4ncc(C(F)(F)F)cc34)ncc2F)C1)N1CCOCC1 | – | – | – | – | 3 | 3 | 81 | – | – | –
21 | C[C@]1(C(=O)O)CCCC[C@@H]1Nc1nc(-c2c[nH]c3ncc(Cl)cc23)ncc1F (racemic) | 2200 | < 2 | 82 | 3.2 | 59 | 11 | 24 | 1300 | 200 | 2400
22 | COCCC(=O)N1CCC[C@H](Nc2nc(-c3c[nH]c4ncc(Cl)cc34)ncc2F)C1 | – | 100 | – | 0.7 | 320 | 13 | 88 | – | – | –
23 | Fc1cnc(-c2c[nH]c3ncc(Cl)cc23)nc1NC1CCCNC1 (stereo not drawn) | – | – | – | – | – | 1870 | – | – | – | –
24 | C[C@]1(C(=O)O)CCCC[C@@H]1Nc1nc(-c2c[nH]c3ncc(F)cc23)ncc1F | – | < 2 | – | – | 140 | 18 | – | – | – | –
25 | CCc1cnc2[nH]cc(-c3ncc(F)c(N[C@H]4CCC[C@@H](NC(=O)N5CCOCC5)C4)n3)c2c1 | – | – | – | – | 260 | 25 | – | – | – | –
26 | OC[C@H](O)CN1CCC[C@H](Nc2nc(-c3c[nH]c4ncc(Cl)cc34)ncc2F)C1 | – | 400 | – | 2.3 | 360 | 270 | 56 | 1200 | – | 6500
27 | COCC(=O)N[C@@H]1CCC[C@H](Nc2nc(-c3c[nH]c4ncc(Cl)cc34)ncc2F)C1 | – | 70 | – | – | 20 | 44 | – | – | – | –
28 | O=C(NC1CCOCC1)N[C@@H]1CCC[C@H](Nc2nc(-c3c[nH]c4ncc(F)cc34)ncc2F)C1 | – | 400 | – | – | 160 | 60 | – | – | – | –
29 | O=C(N[C@@H]1CCC[C@H](Nc2nc(-c3c[nH]c4ncccc34)ncc2F)C1)N1CCOCC1 | – | – | – | – | 200 | 98 | – | – | – | –
30 | COc1cnc2[nH]cc(-c3ncc(F)c(N[C@H]4CCC[C@@H](NC(=O)N5CCOCC5)C4)n3)c2c1 | – | – | – | – | 170 | 95 | – | – | – | –
31 | O=C(N[C@@H]1CCC[C@H](Nc2nc(-c3c[nH]c4ncc(F)cc34)ncc2F)C1)N1CCOCC1 | 1100 | 400 | 46 | 1.7 | 12 | 4 | 22 | 18200 | 200 | 180000
32 | O=C(O)[C@H]1[C@H]2CC[C@H](C2)[C@@H]1Nc1nc(-c2c[nH]c3ncc(Cl)cc23)ncc1F (racemic) | – | < 2 | – | – | 6 | < 2 | – | – | – | –
33 | NC(=O)CN1CCC[C@H](Nc2nc(-c3c[nH]c4ncc(Cl)cc34)ncc2F)C1 | – | 80 | – | – | 20 | 81 | 182 | – | – | –
34 | Fc1cnc(-c2c[nH]c3ncc(Cl)cc23)nc1NC1CCCCC1 | – | 300 | – | – | 2370 | 1640 | – | – | – | –
35 | COCC[C@]1(C(=O)O)CCCC[C@@H]1Nc1nc(-c2c[nH]c3ncc(Cl)cc23)ncc1F (racemic) | – | 9 | – | – | 90 | 18 | – | – | – | –
36 | CS(=O)(=O)N1CCCC[C@@H]1CNc1nc(-c2c[nH]c3ncc(Cl)cc23)ncc1F | – | 100 | – | 0.4 | 540 | 660 | 152 | – | – | –
37 | CC(=O)c1cnc2[nH]cc(-c3ncc(F)c(N[C@H]4CCC[C@@H](NC(=O)N5CCOCC5)C4)n3)c2c1 | – | – | – | – | > 3000 | > 10000 | – | – | – | –
38 | O=C(N[C@@H]1CCC[C@H](Nc2nc(-c3c[nH]c4ncc(Cl)cc34)ncc2F)C1)N1CCOCC1 | – | 500 | – | – | 5 | 2 | 59 | – | – | –
